Test results published in ChEMBL document CHEMBL4765302, “Design, synthesis and biological evaluation of novel histone deacetylase1/2 (HDAC1/2) and cyclin-dependent Kinase2 (CDK2) dual inhibitors against malignant cancer” (Eur J Med Chem, 2020).

Tests used:
HepG2 [1] = test: Antiproliferative activity against human HepG2 cells assessed as reduction in cell growth at 8 uM incubated for 72 hrs by CCK-8 assay relative to control; type: functional
NCI-H460 [2] = test: Antiproliferative activity against human H460 cells assessed as reduction in cell growth at 8 uM incubated for 72 hrs by CCK-8 assay relative to control; type: functional
HCT-116 [3] = test: Antiproliferative activity against human HCT-116 cells assessed as reduction in cell growth at 8 uM incubated for 72 hrs by CCK-8 assay relative to control; type: functional
NCI-H460 [4] = test: Antiproliferative activity against human H460 cells assessed as reduction in cell growth at 2 uM incubated for 72 hrs by CCK-8 assay relative to control; type: functional
Histone deacetylase 1 = Histone deacetylase 1 (Homo sapiens, UniProt Q13547); test: Inhibition of recombinant human HDAC1 at 10 uM using SIRT1 as substrate incubated for 10 mins followed by substrate addition and measured after 30 mins by fluorescence based assay relative to control; details: time 40.0 min
Chain of Histone deacetylase 1 (Q13547 whole entry): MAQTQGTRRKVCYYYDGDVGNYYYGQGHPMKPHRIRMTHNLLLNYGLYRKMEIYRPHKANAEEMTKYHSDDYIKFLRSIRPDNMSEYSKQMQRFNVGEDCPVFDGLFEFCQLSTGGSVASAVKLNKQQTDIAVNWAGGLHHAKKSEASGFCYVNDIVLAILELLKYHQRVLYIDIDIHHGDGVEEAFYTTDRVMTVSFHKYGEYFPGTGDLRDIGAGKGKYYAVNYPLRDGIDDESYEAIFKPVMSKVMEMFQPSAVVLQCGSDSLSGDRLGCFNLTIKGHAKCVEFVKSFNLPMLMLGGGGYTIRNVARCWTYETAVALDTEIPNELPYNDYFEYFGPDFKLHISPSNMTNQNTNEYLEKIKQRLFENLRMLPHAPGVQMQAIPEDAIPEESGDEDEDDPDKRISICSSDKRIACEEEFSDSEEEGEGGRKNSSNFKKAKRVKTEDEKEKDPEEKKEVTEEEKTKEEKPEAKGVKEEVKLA
Outline: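 Enzyme inhibition of HDAC1 measured at a single concentration of 10 µM, tested alongside the cell-growth screen.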

HepG2 [5] = test: Antiproliferative activity against human HepG2 cells assessed as reduction in cell growth at 2 uM incubated for 72 hrs by CCK-8 assay relative to control; type: functional
HCT-116 [6] = test: Antiproliferative activity against human HCT-116 cells assessed as reduction in cell growth at 2 uM incubated for 72 hrs by CCK-8 assay relative to control; type: functional
NCI-H460 [7] = test: Antiproliferative activity against human NCI-H460 cells assessed as reduction in cell growth incubated for 72 hrs by CCK-8 assay; type: functional, cell-based; details: NCI-H460, 72 h
Outline: (§1)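 IC50 by CCK-8 assay across five solid-tumour lines (HCT116, HepG2, H460, HeLa, A375). Run only for compounds chosen after the single-concentration screen, with CS055 and roscovitine as references.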

HCT-116 [8] = test: Antiproliferative activity against human HCT-116 cells assessed as reduction in cell growth incubated for 72 hrs by CCK-8 assay; type: functional, cell-based; details: HCT-116, 72 h; outline: as §1
HepG2 [9] = test: Antiproliferative activity against human HepG2 cells assessed as reduction in cell growth incubated for 72 hrs by CCK-8 assay; type: functional, cell-based; details: HepG2, 72 h; outline: as §1
HeLa = test: Antiproliferative activity against human HeLa cells assessed as reduction in cell growth incubated for 72 hrs by CCK-8 assay; type: functional, cell-based; outline: as §1
A-375 = test: Antiproliferative activity against human A-375 cells assessed as reduction in cell growth incubated for 72 hrs by CCK-8 assay; type: functional, cell-based; details: A-375, 72 h; outline: as §1

Row | SMILES | inhibition at 8 µM (HepG2 [1]) [%] | inhibition at 8 µM (NCI-H460 [2]) [%] | inhibition at 8 µM (HCT-116 [3]) [%] | inhibition at 2 µM (NCI-H460 [4]) [%] | inhibition (Histone deacetylase 1) [%] | inhibition at 2 µM (HepG2 [5]) [%] | inhibition at 2 µM (HCT-116 [6]) [%] | IC50 (NCI-H460 [7]) [µM] | IC50 (HCT-116 [8]) [µM] | IC50 (HepG2 [9]) [µM] | IC50 (HeLa) [µM] | IC50 (A-375) [µM]
1 | Nc1ccccc1NC(=O)/C=C/c1ccc(Cn2cnc3c(NC4CCCCC4)nc(Cl)nc32)cc1 | 42.6 | 24.9 | 18.7 | 8.09 | 28.2 | 3.83 | 3.34 | – | – | – | – | –
2 | CC1CCN(c2nc(Cl)nc3c2ncn3Cc2ccc(C(=O)Nc3ccccc3N)cc2)CC1 | 65.3 | 40.9 | 78.6 | 11.8 | 75.3 | 1.22 | 70.9 | 7.4 | 0.95 | 5.18 | 4.5 | 4.24
3 | Nc1ccccc1NC(=O)/C=C/c1ccc(Cn2cnc3c(Nc4cccc(Cl)c4)nc(Cl)nc32)cc1 | 49.3 | 29.4 | 15.8 | 7.11 | 23.6 | 35.8 | 12.9 | – | – | – | – | –
4 | CCCCn1cnc2c(NCc3ccc(C(=O)Nc4ccccc4N)cc3)nc(Cl)nc21 | 19.6 | 23.7 | 40.9 | 19.7 | 9.56 | 6.8 | 4.89 | – | – | – | – | –
5 | Nc1ccccc1NC(=O)c1ccc(Cn2cnc3c(Nc4ccccc4)nc(Cl)nc32)cc1 | 74.8 | 77.8 | 83.5 | 42.7 | 84 | 49.6 | 71.4 | 5.74 | 1.07 | 4.18 | 2.92 | 2.8
6 | COC(CCn1cnc2c(NCc3ccc(C(=O)Nc4ccccc4N)cc3)nc(Cl)nc21)OC | 34.2 | 51.2 | 11.9 | 43.7 | 29.5 | 8.52 | 6.39 | – | – | – | – | –
7 | Nc1ccccc1NC(=O)c1ccc(Cn2cnc3c(Nc4cccc(OC(F)(F)F)c4)nc(Cl)nc32)cc1 | 31.2 | 62.4 | 46.6 | 47.7 | 37.4 | 1.88 | 1.6 | – | – | – | – | –
8 | Nc1ccccc1NC(=O)c1ccc(Cn2cnc3c(Nc4ccc(-c5ccccn5)cc4)nc(Cl)nc32)cc1 | 41.2 | 30.8 | 73.7 | 18.1 | 43.9 | 11.5 | 69.5 | 18.4 | 1.25 | 30.1 | > 20 | 18.5
9 | Nc1ccccc1NC(=O)/C=C/c1ccc(Cn2cnc3c(NCc4ccccc4)nc(Cl)nc32)cc1 | 37.7 | 49.1 | 17.4 | 4.62 | 22.5 | 11.5 | 2.85 | – | – | – | – | –
10 | Nc1ccccc1NC(=O)c1ccc(CNc2nc(Cl)nc3c2ncn3Cc2ccccc2)cc1 | 5.32 | 46.4 | 11.4 | 43.8 | 27.6 | 5.01 | 7.7 | – | – | – | – | –
11 | CC(C)n1cnc2c(NCc3ccc(C(=O)Nc4ccccc4N)cc3)nc(Cl)nc21 | 74.4 | 80.5 | 76 | 54.1 | 89.7 | 63.8 | 73.2 | 3.41 | 0.8 | 3.32 | 2.13 | 2.17
12 | Cc1ccc(Nc2nc(Cl)nc3c2ncn3Cc2ccc(/C=C/C(=O)Nc3ccccc3N)cc2)cc1 | 43 | 51.3 | 15 | 31.3 | 41.8 | 33.6 | 0.27 | – | – | – | – | –
13 | Nc1ccccc1NC(=O)c1ccc(CNc2nc(Cl)nc3c2ncn3C2CCCC2)cc1 | 74.9 | 57.4 | 80.6 | – | 90.9 | 54.7 | 75.6 | 5.78 | 0.85 | 3.43 | 3.02 | 2.79
14 | Nc1ccccc1NC(=O)/C=C/c1ccc(Cn2cnc3c(Nc4cccc(OC(F)(F)F)c4)nc(Cl)nc32)cc1 | 37.6 | 66.7 | 5.23 | 2.1 | 40.3 | 16.2 | 2.8 | – | – | – | – | –
15 | CN1CCN(c2nc(Cl)nc3c2ncn3Cc2ccc(C(=O)Nc3ccccc3N)cc2)CC1 | 75 | 55 | 72.8 | 13.4 | 80.5 | 60.4 | 71.6 | 6.16 | 0.31 | 2.01 | 1.17 | 1.6
16 | Nc1ccccc1NC(=O)/C=C/c1ccc(Cn2cnc3c(N4CCOCC4)nc(Cl)nc32)cc1 | 40.9 | 37.9 | 55.4 | 1.24 | 25.7 | 19 | 17.8 | – | – | – | – | –
17 | CCCCn1cnc2c(Nc3cccc(Cl)c3)nc(NCCOCc3ccc(/C=C/C(=O)Nc4ccccc4N)cc3)nc21 | 30.4 | 51.1 | 10.8 | 25.7 | 24.6 | 20.4 | 4.76 | – | – | – | – | –
18 | CC1CCN(c2nc(Cl)nc3c2ncn3Cc2ccc(/C=C/C(=O)Nc3ccccc3N)cc2)CC1 | 32.2 | 10.8 | 26.9 | 8.24 | 4.87 | 8.73 | 4.24 | – | – | – | – | –
19 | Nc1ccccc1NC(=O)/C=C/c1ccc(Cn2cnc3c(Nc4ccccc4)nc(Cl)nc32)cc1 | 41.9 | 28.7 | 30.9 | 2.05 | 14.8 | 16.4 | 7.75 | – | – | – | – | –
20 | CCCn1cnc2c(NCc3ccc(C(=O)Nc4ccccc4N)cc3)nc(Cl)nc21 | 14.1 | 39.2 | 29.6 | 31 | 11.4 | 12.4 | 28.5 | – | – | – | – | –
